From PubChem BioAssay
PHOSPHO1 block: inhibitors of human PHOSPHO1 phosphatase | Q8TCT1 | recombinant PHOSPHO1, absorbance phosphatase assay | inhibition, % at 13.3 µM | actives 1.1% (n = 290,000); in the data active means inhibition above about 60%
Target sequence (Q8TCT1 whole entry, looked up): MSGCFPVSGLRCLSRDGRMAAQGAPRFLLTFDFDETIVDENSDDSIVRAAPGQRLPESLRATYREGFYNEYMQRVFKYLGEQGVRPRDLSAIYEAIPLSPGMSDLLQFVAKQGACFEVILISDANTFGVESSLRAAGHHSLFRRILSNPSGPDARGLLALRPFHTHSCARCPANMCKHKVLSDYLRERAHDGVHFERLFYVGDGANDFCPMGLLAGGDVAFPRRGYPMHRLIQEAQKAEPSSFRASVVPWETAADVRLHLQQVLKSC
ABCB1 inh: inhibitors of human ABCB1 transporter, ABCG2 counter-screen | P08183 | CCRF-Adr cells, JC-1 efflux, flow cytometry | inhibition, % at 6.6 µM | actives 0.067% (n = 190,000) | AID 1326; in the data active means inhibition above about 40%;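 further: 0% = vehicle and 100% = reference inhibitor; higher value means more JC-1 retained so stronger ABCB1 efflux block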
ABCG2 inh: human ABCG2 inhibition, ABCB1 as counter-screen; Q9UNQ0; inhibition, % at 6.6 µM; IgMXP3 cells, JC-1 efflux, flow cytometry; actives 0.1% (n = 190,000);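 active means inhibition above 80%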;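 further: 0% = DMSO and 100% = nicardipine control wells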
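Times: 10 min at 25 °C | Test system: Two drug-resistant human cell lines, ABCG2 and ABCB1 | Quantity: 3 million cells/mL final, two lines in 1:1 ratio | Signal: Flow cytometry, 530 nm JC-1 signal | Dosing: Compound at 6.6 µM | Controls: Nicardipine and DMSO wells | Reagent: JC-1 as fluorescent efflux pump substrate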
NCF1 inh: p47phox (human) inhibition; actives 0.53% (n = 220,000); P14598; p47phox/p22phox peptide binding, fluorescence polarization, 2 h; inhibition, % at 24.7 µM; AID 1274;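 active means inhibition above about 30%, limit read from the data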;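 further: 0% = p47phox with labelled peptide and 100% = labelled peptide alone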
Target sequence (P14598 whole entry, looked up): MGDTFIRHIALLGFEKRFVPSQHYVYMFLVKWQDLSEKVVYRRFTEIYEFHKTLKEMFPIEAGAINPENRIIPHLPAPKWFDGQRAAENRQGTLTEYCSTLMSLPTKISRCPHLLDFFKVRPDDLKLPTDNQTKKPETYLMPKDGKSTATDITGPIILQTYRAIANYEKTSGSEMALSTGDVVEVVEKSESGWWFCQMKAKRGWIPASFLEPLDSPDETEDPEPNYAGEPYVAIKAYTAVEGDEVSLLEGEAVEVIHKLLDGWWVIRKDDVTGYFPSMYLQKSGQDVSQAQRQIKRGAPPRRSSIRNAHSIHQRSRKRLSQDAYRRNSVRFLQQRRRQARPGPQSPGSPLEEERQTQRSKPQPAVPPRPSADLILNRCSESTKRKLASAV
HSV augment: HSV replication enhancement; maximum fold increase; AID 1956; actives 0.005% (n = 220,000); HSV replication augmentation in cells, fold increase; in the data active means maximum fold increase above about 1.5; inconclusive means no clear call, values can overlap the other calls; tested in PC3 cells
PKD1 kinase inh: blocks activity of human protein kinase D1 | actives 0.056% (n = 200,000) | Q15139 | PKD1 kinase fluorescence polarization assay | inhibition, % (concentration not given with the values); in the data active means inhibition above about 50%
PKD FP artifact: interferes with fluorescence polarization in PKD inhibitor counter-screen | shares compounds with PKD1 kinase inh | PKD1 FP assay interference counter-screen | inhibition, % at 10 µM | 85 tested, under 10 active; call rule not given here
ABCB1 single pt: confirmation of human ABCB1 transporter inhibitors, ABCG2 counter-screen; CCRF-Adr cells, JC-1 efflux, flow cytometry; actives 7% (n = 270); inhibition, % at 6.6 µM; shares compounds with ABCG2 inh;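 active means inhibition of pump activity above 50%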;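 further: 0% = DMSO and 100% = nicardipine full pump inhibition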
ABCG2 confirm: confirmation of human ABCG2 transporter inhibitors, ABCB1 counter-screen. shares compounds with ABCG2 inh. IgMXP3 cells, JC-1 efflux, flow cytometry. actives 6% (n = 270). inhibition, % at 6.6 µM;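 active means inhibition above 50%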;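 further: 0% = DMSO wells and 100% = nicardipine pump inhibitor wells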
IgMXP3 autofluor: compound fluoresces at 488/530 nm in IgMXP3 cells | shares compounds with ABCG2 inh | compound autofluorescence 488/530 nm, flow; hits give high values | fluorescence at 6.6 µM | actives 30% (n = 270);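 active means fluorescence in ABCG2-expressing cells above the plate's control-well mean plus 3 SD, cut at about 15 in these data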;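 further: median cell fluorescence with compound minus that of DMSO-treated control cells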
CCRF-Adr fluor: counter-screen for ABCB1 inhibitors: compound fluorescence in CCRF-Adr cells. shares compounds with ABCG2 inh. compound autofluorescence 488/530 nm, flow cytometry; hits give high values. fluorescence at 6.6 µM. actives 30% (n = 270);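 active means fluorescence beyond the plate control mean plus 3 SD, with a fluorescence-to-maximum score over 2, cut at about 25 in these data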
The depositor's hits bear a star; i = inactive; ? = inconclusive; / = not tested or not shown; + = active, no number. The list is not random: actives were taken first. Their share in the collection is about 1.6%.

SMILES | PHOSPHO1 block | ABCB1 inh | ABCG2 inh | NCF1 inh | HSV augment | PKD1 kinase inh | PKD FP artifact | others
OCc1ccccc1N=Cc1cccnc1 | 35 | / | / | / | / | / | /
CC(C)c1nnc(NC(=O)CCC(=O)N2CCN(c3ccccc3F)CC2)s1 | 44 | / | / | / | / | / | /
CN(C)c1ccc(/C=C2\SC(=S)N(Nc3ncc(C(F)(F)F)cc3Cl)C2=O)cc1 | 23 | 187* | + | 22 | ? | 69* | -9 | ABCB1 single pt=-171;ABCG2 confirm=-39;IgMXP3 autofluor=228*;CCRF-Adr fluor=391*
O=C(NCCOC(=O)c1ccc(C(=O)OCCNC(=O)c2cccnc2)s1)c1cccnc1 | 10 | 0 | 4 | -7 | i | 105* | -25
CCOc1ccc(S(=O)(=O)Nc2cc(SCC(=O)O)c(O)c3ccccc23)cc1 | -89 | / | / | / | / | / | /
Cc1cc2nc3c(=O)n(C4CCCCC4)c(=O)[nH]c3nc2cc1N | 10 | 0 | -4 | -16 | ? | 57* | 22
CCSc1nccc(-c2nn(-c3ccc(C)cc3)ccc2=O)n1 | 10 | / | / | -15 | i | -10 | /
CC(OC(=O)c1ccc(NS(=O)(=O)c2cccs2)cc1)C(=O)N(C)C1CCCCC1 (stereo not drawn) | -4 | 6 | 18 | 3 | i | 51* | -9
CC(Cc1cccs1)NC(=S)Nc1ccc(Cl)c(Cl)c1 (stereo not drawn) | -5 | 1 | 61 | -6 | i | 1 | / | ABCB1 single pt=-4;ABCG2 confirm=7;IgMXP3 autofluor=3.2;CCRF-Adr fluor=10
Cc1ccc(CN2CCNC(=O)C2CC(=O)NC2CCCCCC2)cc1 (stereo not drawn) | 43 | / | / | / | / | / | /
Cc1nn(C)c(C)c1N1C(=O)c2cccc3c(N)ccc(c23)C1=O | -3 | 1 | 7 | -5 | ? | 67* | 43
O=C(NCC1(c2ccccc2)CCCC1)c1cccc(Br)c1 | -12 | 0 | 3 | -10 | i | 5 | /
NC(=O)c1sc2nc3c(c(-c4ccco4)c2c1N)CCC3 | 51 | 1 | 8 | -13 | i | 20 | /
CC1=C(C(=O)NC2CCCc3c2cnn3-c2cccc(C)c2C)OCCO1 (stereo not drawn) | 27 | / | / | / | / | / | /
COc1ccc(-c2cnnc(N/N=C/c3ccc(O)c(O)c3)n2)cc1 | -5 | -1 | -2 | -41 | i | 52* | -6
CCN1/C(=C/c2ccc3cccc(C)c3[n+]2CC)Sc2ccccc21 | -18 | 34 | + | -81 | / | -12 | / | ABCB1 single pt=26;ABCG2 confirm=69*;IgMXP3 autofluor=304*;CCRF-Adr fluor=305*
CCOC(=O)N1CCC(N2CCN(S(=O)(=O)CC)CC2)CC1 | 6 | 0 | 2 | -4 | i | 93* | -11
Cc1[nH]nc2c1-c1nc3ccccc3nc1C(C)(C)C2 | 4 | 1 | 9 | -10 | i | 58* | -1
C/C(N)=C(/C#N)C(=O)CSc1nnc(Nc2cccc(C)c2C)s1 | 39 | 0 | 2 | -5 | i | -5 | /
CCN(CC)c1ccc(NC(=O)COc2ccccc2C#N)cc1S(=O)(=O)Nc1ccc(OC)cc1 | -3 | 1 | 0 | -50 | i | 58* | -11
C/C(Cn1cnc([N+](=O)[O-])n1)=N\NC(=O)c1ccc(O)cc1O | 33 | 0 | 2 | -4 | i | 6 | /
Cc1cnc(C(=O)NC2CCSc3ccccc32)cn1 (stereo not drawn) | 36 | / | / | / | / | / | /
CN1CCN(c2ccccc2NC(=O)c2ccc(-c3cccc([N+](=O)[O-])c3)o2)CC1 | -12 | 16 | 18 | -13 | i | 52* | -19
CC(C)CCN1CN(S(=O)(=O)c2cccs2)c2nc3ccccc3nc21 | 24 | 0 | 2 | -7 | i | 95* | -11
Cc1ccc(NC(=O)CNc2ccc(Cl)cc2F)cc1 | 14 | -1 | 10 | -15 | i | 86* | -16
SMILES | PHOSPHO1 block | ABCB1 inh | ABCG2 inh | NCF1 inh | HSV augment | PKD1 kinase inh | PKD FP artifact | others
Cc1c(C(=O)NCc2cccnc2)sc2nc(-c3ccc(F)cc3)cn12 | 22 | 1 | 4 | -2 | i | 54* | -8
C/C(=N\NC1=NCCN1)c1ccc(N)c([N+](=O)[O-])c1 | 8 | / | / | 3 | i | / | /
O=C(Nc1ccc(Cl)cc1)OCc1cn(-c2ccc(Cl)cc2)nn1 | 4 | 0 | 3 | -40 | i | 108* | -14
Cn1c(=O)oc2cc(S(=O)(=O)N3CCN(Cc4ccc5c(c4)OCO5)CC3)ccc21 | 72* | 1 | 4 | -9 | i | 80* | -11
Cc1oc2c(C)c3oc(=O)c4c(c3cc2c1C)CCCC4 | -6 | 2 | 75 | 0 | i | -1 | / | ABCB1 single pt=8;ABCG2 confirm=18;IgMXP3 autofluor=12;CCRF-Adr fluor=15
CCCCC(CC)CNC(=O)c1ccc2c(c1)OCO2 (stereo not drawn) | -4 | -3 | -2 | -3 | i | -9 | /
CCCCOC(=O)Nc1ccc(C(=O)OCCC)cc1 | -15 | 1 | 73 | -5 | i | -11 | / | ABCB1 single pt=0;ABCG2 confirm=29;IgMXP3 autofluor=5.2;CCRF-Adr fluor=19
CCN(CCCNC(=O)CNC(=O)c1nn(-c2ccc(OC)cc2OC)c(=O)c2ccccc12)c1cccc(C)c1 | 48 | / | / | / | / | / | /
COc1ccc(C(=O)NNC(=O)CSc2nnc(-c3ccc(O)cc3)n2C)cc1 | 16 | 0 | 1 | 1 | i | -7 | /
O=C(O)C1CCN(c2ncccn2)CC1 | 14 | 0 | 1 | -3 | i | 90* | -6
CCCCn1c(N)c(NCC(C)C)c(=O)[nH]c1=O | 9 | 1 | 7 | -1 | i | 4 | /
Cn1c(-c2cccs2)[n+](C)c2ccccc21 | 28 | 1 | 3 | 4 | i | -2 | /
Cc1cccc(C)c1NC(=S)NC(=O)c1ccc(Br)o1 | 34 | 0 | 4 | -1 | i | 0 | /
Cn1c(CCCOc2ccc(Cl)cc2Cl)nnc1SCC(=O)Nc1cccc(F)c1 | -6 | 3 | 111* | -6 | i | 3 | / | ABCB1 single pt=4;ABCG2 confirm=16;IgMXP3 autofluor=-1.7;CCRF-Adr fluor=-1.2
O=C1CCCc2c1cc(C(=O)NCc1ccco1)c(=O)n2-c1ccccc1 | -12 | 2 | 9 | -24 | i | 52* | -17
COc1ccccc1/C=C1\SC(=S)N(CCC(=O)NC2=NCCS2)C1=O | -13 | 0 | 10 | -58 | i | 52* | -22
CCC1=NNc2cccc3c(OC)ccc1c23 | 36 | 0 | -1 | 138* | i | 99* | -4
COc1ccc(S(=O)(=O)N2CCC(n3cnc4cc(C(F)(F)F)ccc43)CC2)cc1 | 12 | 1 | 4 | -10 | i | 74* | -13
